Data: the RNAGym collection of RNA variant scans (doi:10.1126/science.aae0568)
This sample holds only a part of the variants without activity.

B1: tRNA (parent)
chain: GUUCCGUUGGCGUAAUGGUAACGCGUCUCCCUCCUAAGGAGAAGACUGCGGGUUCGAGUCCCGUACGGAACG

Variants of: B1
Assay: yeast fitness relative to wild type (ratio to wild type); higher = fitter; tRNA-Arg(CCU), competitive growth, 37 C, YPD
How it was run: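 Start and end populations of a pooled competition were compared by 100-nucleotide paired-end sequencing of gene amplicons. The Saccharomyces cerevisiae strains carried tRNA-Arg(CCU) gene variants at the native genomic locus, synthesised with a 3% per-site mutation rate at 69 sites, and competed in YPD at 37°C for 24 hours in six parallel replicates. Darwinian fitness relative to wild type was based on the change in genotype frequencies. Genotypes required ≥ 100 starting reads, and estimates < 0.5 were set to 0.5.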

Going from G9C C30G C46U to G25C G44C C49U, the yeast fitness falls from 0.564 to 0.505.

First: A37U A57G
Second: G6C G10A
The yeast fitness of the first is lower: 0.648 for the first, 0.666 for the second.

First: A15G A21G C29G A42G C55A
Second: G6C C11A U32A A42G C55U
The yeast fitness of the first is lower: at most 0.5 for the first, 0.605 for the second.

First: G12A A36U
Second: G12C G41A C60G A65G
The yeast fitness of the first is higher: 0.612 for the first, 0.519 for the second.

Going from G9A C33U A37U to U7C C60A, the yeast fitness rises from 0.605 to 0.674.

Compared with C5G A21G C27G C34G A43C C46G A70U, G10A A15C C49A C61U C62G is lower in yeast fitness: 0.569 for the first, at most 0.5 for the second.

Going from C24G C30U C61G to U16A C62A, the yeast fitness rises from at most 0.5 to 0.786.

Compared with G52C G63C, U16C A40C A57G C61U is lower in yeast fitness: 0.577 for the first, at most 0.5 for the second.

Going from C4A C11U C29G C34A G39C to G17A C66A, the yeast fitness rises from at most 0.5 to 0.647.

First: A14G A15C A37C C46A A69U
Second: A45G A57C
The yeast fitness of the first is lower: at most 0.5 for the first, 0.668 for the second.

Compared with C46U G63C, A15C U19A G39A is lower in yeast fitness: 0.753 for the first, 0.519 for the second.

Compared with U8C G12C U32G A42U, U19A A21U is higher in yeast fitness: at most 0.5 for the first, 0.854 for the second.

First: C4G U28A C31G A57G C62U
Second: C5U G12C G44C
The yeast fitness of the first is higher: 0.532 for the first, 0.53 for the second.

First: G12A A21G C34U G67U
Second: A37G A65G
The yeast fitness of the first is lower: at most 0.5 for the first, 0.695 for the second.

Going from U2G G38C to A14C U28A U54C G56C G58A, the yeast fitness falls from 0.606 to at most 0.5.

A15U U26A C31A G67U and A14C C30A C31U A36U cannot be ordered by yeast fitness: at most 0.5 for the first, at most 0.5 for the second.

Compared with U53C G56A, C29G C49G G63C is lower in yeast fitness: 0.802 for the first, at most 0.5 for the second.

Compared with G9C C55U, G10A A20C C27G A40G is lower in yeast fitness: 0.635 for the first, at most 0.5 for the second.

First: U3C G23C C66U
Second: C46U C49A A65U
The yeast fitness of the first is lower: at most 0.5 for the first, 0.554 for the second.

U2A U3A U16C C24U A69U and C5G A37C A57U cannot be ordered by yeast fitness: at most 0.5 for the first, at most 0.5 for the second.

Going from U26G C55G to G17C C22G U26C U47A C66G, the yeast fitness falls from 0.636 to at most 0.5.

First: U8G G41A
Second: U16A C62U A69G
The yeast fitness of the first is lower: 0.642 for the first, 0.922 for the second.

Going from C22A C62A to C5A G18A G52C, the yeast fitness falls from 0.785 to at most 0.5.

First: A14U A70G
Second: C11G C29A U35C A43C
The yeast fitness of the first is higher: 0.734 for the first, at most 0.5 for the second.

First: C4G A14U A21C
Second: U2A C5U C29G A37U A65G
The yeast fitness of the first is higher: 0.764 for the first, at most 0.5 for the second.

Compared with G17C A37C A40C C61U G68A, C22U C46A G67A is higher in yeast fitness: at most 0.5 for the first, 0.657 for the second.

Going from U13A A20G G41A G51C G67C to C31G C34U, the yeast fitness rises from at most 0.5 to 0.626.

First: A43U C61U
Second: C5U U16G U35A
The yeast fitness of the first is higher: 0.969 for the first, at most 0.5 for the second.

First: C5G A42G U64C
Second: A21G G23C C31U C34G A43G A45C G67C
The yeast fitness of the first is higher: 0.72 for the first, at most 0.5 for the second.

Going from U2A C33A C34U G56A to U2A C11U G23A C29G, the yeast fitness falls from 0.542 to 0.527.

First: A21G C29G G58C A70C
Second: U28A A70G
The yeast fitness of the first is lower: at most 0.5 for the first, 0.904 for the second.

Going from U16C C30A to A14G C22U A45U, the yeast fitness falls from 0.834 to 0.626.

First: A21G G41A
Second: C24U G41A G68A
The yeast fitness of the first is higher: 0.995 for the first, at most 0.5 for the second.

Going from A21G C49A G56A to U8C G17A, the yeast fitness rises from 0.533 to 0.711.

Going from C27U A37C A40U A43U C66U to U7A A14G C31U G39C A40C A45U U47C G68C, the yeast fitness falls from 0.583 to at most 0.5.

C11U A42G C60A and C24G U26A C33U cannot be ordered by yeast fitness: at most 0.5 for the first, at most 0.5 for the second.

G6A C29G U35G C61U and C11G U13C A37U cannot be ordered by yeast fitness: at most 0.5 for the first, at most 0.5 for the second.

Compared with C31U C46A A65U A69U, U2C C46U U59C is higher in yeast fitness: 0.58 for the first, 0.705 for the second.

Going from A14G U19G G48C to A15C C27A U32G, the yeast fitness falls from 0.736 to 0.709.

Compared with C5A C29U A69U, C5G U26C A43G U47C U64A is lower in yeast fitness: 0.632 for the first, at most 0.5 for the second.

Going from C27U A45C G63A to C22U C49U U64A, the yeast fitness falls from 0.68 to 0.53.

C5A U8C G10A A21G A45C G56C and U13A C27A A36C A42U U64G cannot be ordered by yeast fitness: at most 0.5 for the first, at most 0.5 for the second.

Compared with A14G A20C C46G, C24G C30U C31U C61U G67C is lower in yeast fitness: 0.635 for the first, at most 0.5 for the second.

Compared with C34U A37U G58C C62A, C27U C34U G41C U47G is lower in yeast fitness: 0.736 for the first, at most 0.5 for the second.

C11A G17C A21U and G10A A21U C31A G39C C62G G68A cannot be ordered by yeast fitness: at most 0.5 for the first, at most 0.5 for the second.

Going from G10C A57G A69U to A14C U16A A21C G56A, the yeast fitness falls from 0.559 to at most 0.5.

C11U A42C C49G and G23C A42U A43G A65U cannot be ordered by yeast fitness: at most 0.5 for the first, at most 0.5 for the second.

Compared with U3C G18A U53A U54G, A14U A45C C46U C49G G63A A70U is higher in yeast fitness: 0.544 for the first, 0.661 for the second.

First: U3A G48C U59C
Second: A14C C24U C29U A40U G68U
The yeast fitness of the first is higher: 0.537 for the first, at most 0.5 for the second.

Going from A40U A42G C55A to G17A A70U, the yeast fitness rises from at most 0.5 to 0.864.

Compared with C11G C24U U28C C66G, U3C C31U G68C is higher in yeast fitness: at most 0.5 for the first, 0.664 for the second.

A20G C22G C27G C30U C31G G51C C61G and U16C C24U C29A C31G C34G cannot be ordered by yeast fitness: at most 0.5 for the first, at most 0.5 for the second.

First: U3A U16C C46U
Second: C4U C24G A36C A70C
The yeast fitness of the first is higher: 0.631 for the first, at most 0.5 for the second.

First: U3G C11U U47A G48C
Second: U19A A37C C49G
The yeast fitness of the first is higher: 0.675 for the first, 0.501 for the second.

Compared with U28A C31A A42C A45U G51A U64A, A45U A57G is higher in yeast fitness: 0.512 for the first, 0.917 for the second.

Compared with U16C C31U C55U, U28A C29G G68C is lower in yeast fitness: 0.659 for the first, at most 0.5 for the second.

Going from G12C C49U to C5G A15G C24G C60A, the yeast fitness falls from 0.893 to at most 0.5.

Compared with G9C C27G G52C, A21G U26A C34U G50C C62U is lower in yeast fitness: 0.595 for the first, at most 0.5 for the second.

Compared with U35A A45C G56A, C4A C22U C30A is lower in yeast fitness: 0.636 for the first, 0.504 for the second.

Compared with A15U C31U A36G, U19C C34A is higher in yeast fitness: 0.568 for the first, 0.76 for the second.

C4G U7C C27A and U7G C30U G38A G50A U59C cannot be ordered by yeast fitness: at most 0.5 for the first, at most 0.5 for the second.

First: U3C A15C G38A U54A A57U
Second: C11G C31G A42U A65C
The yeast fitness of the first is lower: at most 0.5 for the first, 0.602 for the second.

Going from A14U U28A C46G to C30U C33G, the yeast fitness rises from at most 0.5 to 0.691.

C22G C27U C30U A37G A43U G67A and C5A A15U C24A G25A U47C G52C cannot be ordered by yeast fitness: at most 0.5 for the first, at most 0.5 for the second.

Compared with C24G C30G G39A, U2C G12C A14G C29U U59G G63C is lower in yeast fitness: 0.593 for the first, at most 0.5 for the second.

First: U2C C24G C46U
Second: G10A C11A U16G A69G
The yeast fitness of the first is lower: at most 0.5 for the first, 0.538 for the second.

First: A21U A69C
Second: C29A C30G G38U
The yeast fitness of the first is higher: 0.827 for the first, at most 0.5 for the second.

Compared with C4U A15C A70U, U3A C29A is higher in yeast fitness: 0.573 for the first, 0.653 for the second.

Going from C4U G23C A40U A42G A45G G51C C61U G63A to C31A A45U A70U, the yeast fitness rises from at most 0.5 to 0.789.

C29A C66A G68C and A14C C22G A37C cannot be ordered by yeast fitness: at most 0.5 for the first, at most 0.5 for the second.

U28A C31A A42C A45U G48A G51A U64A and A15G U54G C55U A65G cannot be ordered by yeast fitness: at most 0.5 for the first, at most 0.5 for the second.

First: C30U C31G
Second: C24G C34G U53A
The yeast fitness of the first is higher: 0.79 for the first, 0.552 for the second.

Going from U19G A70C to U2A A15G, the yeast fitness falls from 0.999 to 0.981.

G23C C29A C66U and A45G G48A G56C C60G cannot be ordered by yeast fitness: at most 0.5 for the first, at most 0.5 for the second.

A20C A37C C66U and A14G A15C U35C C46A A69U cannot be ordered by yeast fitness: at most 0.5 for the first, at most 0.5 for the second.

Going from C5U U35G U47A G48A A65U to A37C C60U A70C, the yeast fitness falls from 0.557 to 0.546.

U3A C24G C29A G50C A57C C66U and U2A U19A A20C G25A U26A cannot be ordered by yeast fitness: at most 0.5 for the first, at most 0.5 for the second.

C5U U64A G67U and C29G U35G A42G C61U cannot be ordered by yeast fitness: at most 0.5 for the first, at most 0.5 for the second.

Compared with U28A C60A, G67A A70G is higher in yeast fitness: 0.535 for the first, 0.917 for the second.

Compared with A14C U28G, C27G A43C G63C is lower in yeast fitness: 0.625 for the first, at most 0.5 for the second.

Going from C4U C5G C60A to C49G A69U, the yeast fitness rises from at most 0.5 to 0.955.

First: U26A G63C A69U
Second: U2G U7G U26A C49U A65U
The yeast fitness of the first is higher: 0.527 for the first, at most 0.5 for the second.

Going from A40U C60U to C5G U35C C49U C61G, the yeast fitness falls from 0.832 to at most 0.5.

Variant G18A C49U has a yeast fitness of 0.892.
